The text below walks through data of ChEMBL document CHEMBL2086264.

The structures appear in SMILES notation. Converted amounts (≈) assume the structure as drawn. The source made the active and inactive calls. The calls are words filed in the database; no cut-off is given here.

For experiment [1], the system named is Staphylococcus aureus subsp. aureus RN4220. The experiment is described as follows: Inhibition of PlsY-mediated lipid synthesis in Staphylococcus aureus RN4220 harboring gpsA mutant assessed as increase in [14C]-labeled free fatty acid level.
Experiment [2] deals with Staphylococcus aureus. The experiment is described as follows: Antibacterial activity against Staphylococcus aureus ATCC 29213 after overnight incubation by microbroth dilution assay. The experiment is classed as functional. A digest of the protocol: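 CLSI M7A7 microbroth dilution in Mueller-Hinton broth; S. pneumoniae broth given 5% lysed horse blood. DMSO stocks of 10 mg/mL; twofold dilutions to final 200–0.0125 µg/mL. Mid-log inoculum (OD600 0.5) diluted to final OD600 0.0005 (~10^5 CFU/mL). Overnight at 37°C; MIC is the lowest concentration inhibiting 90% of visible growth.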
For orientation: In broth dilution the organism is exposed to a series of concentrations in liquid medium.

For experiment [3], the system named is Bacillus anthracis. Put plainly: Antibacterial activity against Bacillus anthracis after overnight incubation by microbroth dilution assay. In kind it is functional.
In experiment [4] the test system is Staphylococcus aureus subsp. aureus RN4220. The experiment is described as follows: Inhibition of PlsY in Staphylococcus aureus RN4220 harboring gpsA mutant assessed as Fab4-mediated fatty acid chain elongation measured as 20C fatty acid level at 25 uM after 2.5 hrs by mass spectrophotometry. Also noted: scale not given: the % may be the effect or the level left. A digest of the protocol: (§1)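 RN4220 grown in Luria-Bertani broth at 37°C with 225 rpm shaking to OD600 0.5. 50 mL cultures treated for 2.5 h alongside a DMSO control. Lipids extracted by Bligh–Dyer and fatty acids analyzed by gas chromatography. Weight percent, mean of duplicates; not detected means <1%.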

In experiment [5] the test system is Staphylococcus aureus. Put plainly: Inhibition of DNA synthesis in Staphylococcus aureus RN4220 harboring gpsA mutant assessed as inhibition of [3H]thymidine incorporation into DNA at 50 uM incubated for 15 mins before [3H]thymidine addition measured after 30 mins by scintillation counting. In kind it is functional, organism-based. A digest of the protocol: (§2)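 RN4220 at OD600 0.5 in 10 mL aliquots, 15 min with compound. Then 30 min with 10 µCi label: 3H amino acid mix (protein), [3H]thymidine (DNA) or [3H]uracil (stable RNA). Cells collected on 0.45 µm filters, counted, OD600-normalized and expressed relative to untreated cells. Duplicates, mean with standard error.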
(Uptake of a labelled nucleoside into DNA is a usual measure of proliferation.)

Experiment [6] concerns Staphylococcus aureus subsp. aureus RN4220. Put plainly: Inhibition of PlsY in Staphylococcus aureus RN4220 harboring gpsA mutant assessed as 34C phophotidylglycerol formation at 25 uM after 2.5 hrs by mass spectrophotometry. A digest of the protocol: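 RN4220 grown in Luria-Bertani broth at 37°C to OD600 0.5. 50 mL aliquots treated for 2.5 h alongside a DMSO control. Cells PBS-washed, lipids extracted by Bligh–Dyer. Phosphatidylglycerol molecular species distribution determined by mass spectrometry.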

Experiment [7] shares this test system. Put plainly: Inhibition of PlsY in Staphylococcus aureus RN4220 harboring gpsA mutant assessed as Fab4-mediated fatty acid chain elongation measured as 18C fatty acid level at 50 uM after 2.5 hrs by mass spectrophotometry. Also noted: scale not given: the % may be the effect or the level left. A digest of the protocol:
as §1

Experiment [8] has the same test system. Put plainly: Inhibition of PlsY in Staphylococcus aureus RN4220 harboring gpsA mutant assessed as Fab4-mediated fatty acid chain elongation measured as 18C fatty acid level at 25 uM after 2.5 hrs by mass spectrophotometry. More on the design: scale not given: the % may be the effect or the level left. A digest of the protocol:
as §1

Experiment [9] concerns Staphylococcus aureus. Put plainly: Growth inhibition of Staphylococcus aureus RN4220 harboring gpsA mutant at >= 25 uM measured over 2 hrs by spectrophotometry. The experiment is classed as functional, organism-based.
Experiment [10] has as its system Staphylococcus aureus subsp. aureus RN4220. The experiment is described as follows: Inhibition of PlsY in Staphylococcus aureus RN4220 harboring gpsA mutant assessed as Fab4-mediated fatty acid chain elongation measured as 19C fatty acid level at 25 uM after 2.5 hrs by mass spectrophotometry. Also noted: scale not given: the % may be the effect or the level left. A digest of the protocol: as §1

Experiment [11] shares this test system. Put plainly: Inhibition of PlsY in Staphylococcus aureus RN4220 harboring gpsA mutant assessed as Fab4-mediated fatty acid chain elongation measured as 16C fatty acid level at 25 uM after 2.5 hrs by mass spectrophotometry. Also noted: scale not given: the % may be the effect or the level left. A digest of the protocol:
as §1

For experiment [12] the test system is unchanged. Put plainly: Inhibition of PlsY-mediated lipid synthesis in Staphylococcus aureus RN4220 assessed as inhibition of [14C]acetate incorporation into membrane phospholipids incubated for 15 mins prior to [14C]acetate addition measured after 30 mins by scintillation counting. A digest of the protocol:
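Cultures grown from OD600 0.1 to 0.5, split into 10 mL aliquots, exposed to inhibitor or DMSO control for 15 min, then pulsed with [14C]acetate (10 µCi) for 30 min. Cells washed 4× in PBS, lipids extracted by Bligh and Dyer, counted by scintillation and normalized to OD600. Duplicates, mean with standard error.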

Experiment [13] deals with Staphylococcus aureus. Put plainly: Inhibition of protein synthesis in Staphylococcus aureus RN4220 harboring gpsA mutant assessed as inhibition of [3H]amino acid incorporation into protein at 50 uM incubated for 15 mins before [3H]amino acid addition measured after 30 mins by scintillation counting. In kind it is functional, organism-based. A digest of the protocol: as §2

In experiment [14] the test system is Staphylococcus aureus. Put plainly: Growth inhibition of Staphylococcus aureus RN4220 harboring gpsA mutant at 6.25 to 100 uM measured immediately by spectrophotometry. The experiment is classed as functional, organism-based.
Experiment [15] concerns Staphylococcus aureus subsp. aureus RN4220. The experiment is described as follows: Inhibition of PlsY in Staphylococcus aureus RN4220 harboring gpsA mutant assessed as accumulation of long chain acyl-ACP at 12.5 to 100 uM after 2.5 hrs by Western blot analysis. A digest of the protocol:
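Mid-log RN4220 (OD600 0.5) in 50 mL aliquots treated with compound at 37°C. Cell extracts loaded according to OD600 for similar total protein. Acyl-ACP species separated on 15% polyacrylamide gels containing 2 M urea, then detected by western blot with anti-ACP antibody.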

Experiment [16] has the same test system. The experiment is described as follows: Inhibition of PlsY in Staphylococcus aureus RN4220 harboring gpsA mutant assessed as Fab4-mediated fatty acid chain elongation measured as 16C fatty acid level at 50 uM after 2.5 hrs by mass spectrophotometry. Also noted: scale not given: the % may be the effect or the level left. A digest of the protocol: as §1
The test system of experiment [17] is Bacillus anthracis. The experiment is described as follows: Growth inhibition of Bacillus anthracis sterne at 5 uM measured immediately post-compound addition. The experiment is classed as functional, organism-based.
In experiment [18] the test system is Bacillus anthracis. The experiment is described as follows: Inhibition of DNA synthesis in Bacillus anthracis sterne assessed as Inhibition of [3H]thymidine incorporation into DNA incubated for 15 mins prior to [3H]thymidine addition measured after 30 mins by scintillation counting. The experiment is classed as functional, organism-based.
The test system of experiment [19] is Staphylococcus aureus subsp. aureus RN4220. The experiment is described as follows: Inhibition of PlsY in Staphylococcus aureus RN4220 harboring gpsA mutant assessed as Fab4-mediated fatty acid chain elongation measured as 17C fatty acid level at 25 uM after 2.5 hrs by mass spectrophotometry. More on the design: scale not given: the % may be the effect or the level left. A digest of the protocol: as §1

Experiment [20] has the same test system. The experiment is described as follows: Inhibition of PlsY in Staphylococcus aureus RN4220 harboring gpsA mutant assessed as Fab4-mediated fatty acid chain elongation measured as 15C fatty acid level at 25 uM after 2.5 hrs by mass spectrophotometry. Also noted: scale not given: the % may be the effect or the level left. A digest of the protocol:
as §1

The nature of experiment [21]: Inhibition of Staphylococcus aureus PlsY expressed in Escherichia coli FB23281 using [U-14C]glycerol-PO4 as substrate after 20 mins by scintillation counting. A digest of the protocol: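 Membranes from E. coli FB23281 (ΔplsY) expressing S. aureus PlsY (SA1187), 4 µg per reaction. pH 7.4 buffer of 100 mM Tris–HCl, 150 mM NaCl, 1 mg/mL BSA and 5 mM Na3VO4, with 100 µM [U-14C]glycerol-PO4. Started with 16:0-PO4 (final 100 µM), 20 min at 37°C. Spotted on filter discs, washed in graded ice-cold TCA, scintillation counted.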

The test system of experiment [22] is Staphylococcus aureus subsp. aureus RN4220. The experiment is described as follows: Inhibition of PlsY-mediated lipid synthesis in Staphylococcus aureus RN4220 harboring gpsA mutant assessed as inhibition of [14C]acetate incorporation into fatty acid at 50 uM incubated for 15 mins prior to [14C]acetate addition measured after 30 mins by scintillation counting. A digest of the protocol:
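Mid-log S. aureus RN4220 (OD600 0.5) split into 10 mL aliquots. Compound or DMSO added for 15 min, then 10 µCi [14C]acetate for 30 min. Cells PBS-washed, lipids extracted by Bligh–Dyer, scintillation counted and normalized to OD600. Duplicates, mean with standard error.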

One may read the MIC90 as the lowest concentration that inhibits either 90% of growth or 90% of the strains tested, depending on the study. For orientation: IC50 means the midpoint of a concentration-inhibition curve. On to `O=C(CCCCCCCc1ccccc1)NS(=O)(=O)Oc1ccccc1`, for which the inhibition result in experiment [1], in experiment [6], in [15], in [18] and in [22] was “Active” throughout. Also, the MIC90 in [2] worked out at 12.5 µg/mL (≈ 33.3 µM); in experiment [3], 6.25 µg/mL (≈ 16.6 µM). Besides, the Activity in experiment [4] is 9%; in experiment [7], 12%; in [8], 9%; in experiment [10], 18%; in experiment [11], 5%; in experiment [16], 6%. Further, the Activity in experiment [19] was found to be 10%; in experiment [20], 37%. In addition, the inhibition entry in [5] and in experiment [13] was “inactive” throughout. In addition, the “growth inhibition (GI)” value in experiment [9] and in [17] was “Active” each time. In [12], the inhibition entry is “Dose-dependent effect”. For the same compound, the “growth inhibition (GI)” value in experiment [14] is “inactive”. The compound further displayed an IC50 in experiment [21] of 25 µM.
